Measurements: PMC5463454 (Cancer discovery, 2016)
“And” between values parts separate entries of the source, which are not always exact repeats. Equal values may be shown once.

Experiments:
[1] = tested on: all three isoforms of AKT; settings: cited from earlier work
AKT pathway effectors = test: RPPA of paired pretreatment and on-treatment tumor biopsies; type: in vivo, human
Summary of the method: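 Patients with solid tumours took test compound orally once daily, 21 days on/7 off per 28-day cycle. At doses ≥100 mg, three consenting patients per cohort had needle core biopsies at baseline and on cycle 1 days 15–21. Cores were snap-frozen and profiled by RPPA for pAKT, pGSK3β, pPRAS40, pmTOR, p4EBP1, pS6 and pERK, comparing on-treatment with paired pretreatment samples.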

glucose and insulin = test: Blood glucose, insulin and HbA1c; type: in vivo, human
clinical = type: in vivo; settings: for half-life / AUC(0-t) / Cmax / Tmax: human, plasma, oral
[2] = 100 mg (n = 2), steady state, individual values
[3] = 100 mg, Day 15, 100 mg (n = 2), steady state, individual values

In the case of `CC(C)NC[C@@H](C(=O)N1CCN(c2ncnc3c2[C@H](C)C[C@H]3O)CC1)c1ccc(Cl)cc1` [Ipatasertib], the IC50 [1] is given as 5 to 18 nM, the “pAKT (Thr308 and Ser473) in on-treatment vs pretreatment biopsies” value (AKT pathway effectors; RPPA, 100 mg to 800 mg) is given as “dose-dependent accumulation” and the “pERK and pHER3 in on-treatment vs pretreatment biopsies” value (AKT pathway effectors; RPPA, as low as 100 mg) is given as “upregulation”. For the same compound, the “inhibition of multiple AKT targets” value (AKT pathway effectors; approximately) was > 80%, the “time for glucose and insulin levels to return to baseline” value (glucose and insulin; after ipatasertib dose) was ≤ 6 h and the “baseline glucoses after two cycles” value (glucose and insulin; all patients in stage 1) was “did not significantly elevate baseline glucoses”. For the same compound, the nonfasting blood glucose (glucose and insulin; almost all patients dosed with ipatasertib ≥200 mg) was “transient nonfasting (post-meal) asymptomatic hyperglycemia”, the “glycated hemoglobin A1c (HbA1c), end of study vs baseline at screening” value (glucose and insulin; including patients at 800 mg) was “did not change significantly” and the elevation in insulin (glucose and insulin; ipatasertib ≥600 mg) was “up to 500 fold”. The “Accumulation ratio, AUC0–24,ss (day 15)/AUC0–24 (day 1)” value (shortened to “Accumulation ratio, AUC0–24,ss”) (clinical; 25 mg (n = 3), geometric mean (%CV)) was 2.78 (15.7%), the “Accumulation ratio, AUC0–24,ss” value (clinical; 50 mg (n = 3), geometric mean (%CV)) was 2.43 (32.1%) and the “AUC0–24,ss, Day 15” value (clinical; [2]) was 568 ng·h/mL and 239 ng·h/mL. The “Cmax, Day 15” value (clinical; [2]) was 53.0 ng/mL, the “Accumulation ratio, AUC0–24,ss” value (clinical; 100 mg (n = 2), individual values) was 2.57 and 0.927 and the “clinical exposure relative to preclinical efficacy” value (clinical; 100 mg, most sensitive preclinical models) was “equivalent to TGI 60”. The “Accumulation ratio, AUC0–24,ss” value (clinical; 200 mg (n = 3), geometric mean (%CV)) was 2.44 (28.1%), the “Accumulation ratio, AUC0–24,ss” value (clinical; 400 mg (n = 3), geometric mean (%CV)) was 1.95 (36.5%) and the “t1/2, Day 1” value (clinical; 600 mg (n = 7), single dose, geometric mean (range)) was 45.8 (36.7–55.0) h. For the same compound, the “Accumulation ratio, AUC0–24,ss” value (clinical; 600 mg (n = 7), geometric mean (%CV)) was 1.80 (73.6%), the “Accumulation ratio, AUC0–24,ss” value (clinical; 800 mg (n = 5), geometric mean (%CV)) was 2.22 (20.0%) and the “mean accumulation ratio (AUC0–24,ss/AUC0–24, day 1), range over doses” value (clinical; doses of 200 mg to 800 mg) was 1.80 to 2.44. For the same compound, the half-life (clinical) was 31.9 to 53 h, the half-life (clinical; 25 mg) was 4.46 h and the AUC(0-t) (clinical; 25 mg, AUC0–24, Day 1, 25 mg (n = 3), single dose, geometric mean (%CV)) was 31.8 ng·h/mL. It also gave an AUC(0-t) (clinical; 25 mg, AUC0–24,ss, Day 15, 25 mg (n = 3), steady state, geometric mean (%CV)) of 88.3 ng·h/mL, a Cmax (clinical; 25 mg, Day 1, 25 mg (n = 3), single dose, geometric mean (%CV)) of 8.93 ng/mL and a Cmax (clinical; 25 mg, Day 15, 25 mg (n = 3), steady state, geometric mean (%CV)) of 8.92 ng/mL. It also gave a Tmax (clinical; 25 mg, Day 1, 25 mg (n = 3), single dose, median (range)) of 0.5 h, a Tmax (clinical; 25 mg, Day 15, 25 mg (n = 3), steady state, median (range)) of 0.5 h and a half-life (clinical; 50 mg) of 10.1 h. It also gave an AUC(0-t) (clinical; 50 mg, AUC0–24, Day 1, 50 mg (n = 3), single dose, geometric mean (%CV)) of 70.3 ng·h/mL, an AUC(0-t) (clinical; 50 mg, AUC0–24,ss, Day 15, 50 mg (n = 3), steady state, geometric mean (%CV)) of 171 ng·h/mL and a Cmax (clinical; 50 mg, Day 1, 50 mg (n = 3), single dose, geometric mean (%CV)) of 13.3 ng/mL. For the same compound, the Cmax (clinical; 50 mg, Day 15, 50 mg (n = 3), steady state, geometric mean (%CV)) was 33.9 ng/mL, the Tmax (clinical; 50 mg, Day 1, 50 mg (n = 3), single dose, median (range)) was 2.92 h and the Tmax (clinical; 50 mg, Day 15, 50 mg (n = 3), steady state, median (range)) was 1 h. It also gave a half-life (clinical; 100 mg) of 31.9 h, an AUC(0-t) (clinical; 100 mg, AUC0–24, Day 1, 100 mg (n = 3), single dose, geometric mean (%CV)) of 260 ng·h/mL and a Cmax (clinical; 100 mg, Day 1, 100 mg (n = 3), single dose, geometric mean (%CV)) of 59.8 ng/mL. It also gave a Cmax (clinical; [3]) of 76.2 ng/mL, a Tmax (clinical; 100 mg, Day 1, 100 mg (n = 3), single dose, median (range)) of 2.97 h and a Tmax (clinical; [3]) of 0.5 to 0.67 h. For the same compound, the half-life (clinical; 200 mg) was 39.1 h, the AUC(0-t) (clinical; 200 mg, AUC0–24, Day 1, 200 mg (n = 3), single dose, geometric mean (%CV)) was 726 ng·h/mL and the AUC(0-t) (clinical; 200 mg, AUC0–24,ss, Day 15, 200 mg (n = 3), steady state, geometric mean (%CV)) was 1770 ng·h/mL. It also gave a Cmax (clinical; 200 mg, Day 1, 200 mg (n = 3), single dose, geometric mean (%CV)) of 130 ng/mL, a Cmax (clinical; 200 mg, Day 15, 200 mg (n = 3), steady state, geometric mean (%CV)) of 183 ng/mL and a Tmax (clinical; 200 mg, Day 1, 200 mg (n = 3), single dose, median (range)) of 3 h. The Tmax (clinical; 200 mg, Day 15, 200 mg (n = 3), steady state, median (range)) was 1 h, the half-life (clinical; 400 mg) was 53 h and the AUC(0-t) (clinical; 400 mg, AUC0–24, Day 1, 400 mg (n = 3), single dose, geometric mean (%CV)) was 1650 ng·h/mL. It also gave an AUC(0-t) (clinical; 400 mg, AUC0–24,ss, Day 15, 400 mg (n = 3), steady state, geometric mean (%CV)) of 3210 ng·h/mL, a Cmax (clinical; 400 mg, Day 1, 400 mg (n = 3), single dose, geometric mean (%CV)) of 506 ng/mL and a Cmax (clinical; 400 mg, Day 15, 400 mg (n = 3), steady state, geometric mean (%CV)) of 838 ng/mL. For the same compound, the Tmax (clinical; 400 mg, Day 1, 400 mg (n = 3), single dose, median (range)) was 1 h, the Tmax (clinical; 400 mg, Day 15, 400 mg (n = 3), steady state, median (range)) was 1 h and the half-life (clinical; 600 mg) was 45.8 h. It also gave an AUC(0-t) (clinical; 600 mg, AUC0–24, Day 1, 600 mg (n = 7), single dose, geometric mean (%CV)) of 2670 ng·h/mL, an AUC(0-t) (clinical; 600 mg, AUC0–24,ss, Day 15, 600 mg (n = 7), steady state, geometric mean (%CV)) of 4450 ng·h/mL and a Cmax (clinical; 600 mg, Day 1, 600 mg (n = 7), single dose, geometric mean (%CV)) of 488 ng/mL. For the same compound, the Cmax (clinical; 600 mg, Day 15, 600 mg (n = 7), steady state, geometric mean (%CV)) was 748 ng/mL, the Tmax (clinical; 600 mg, Day 1, 600 mg (n = 7), single dose, median (range)) was 0.58 h and the Tmax (clinical; 600 mg, Day 15, 600 mg (n = 7), steady state, median (range)) was 0.83 h. The half-life (clinical; 800 mg) was 43.8 h, the AUC(0-t) (clinical; 800 mg, AUC0–24, Day 1, 800 mg (n = 7), single dose, geometric mean (%CV)) was 3220 ng·h/mL and the AUC(0-t) (clinical; 800 mg, AUC0–24,ss, Day 15, 800 mg (n = 5), steady state, geometric mean (%CV)) was 6670 ng·h/mL. It also gave a Cmax (clinical; 800 mg, Day 1, 800 mg (n = 7), single dose, geometric mean (%CV)) of 479 ng/mL, a Cmax (clinical; 800 mg, Day 15, 800 mg (n = 5), steady state, geometric mean (%CV)) of 879 ng/mL and a Tmax (clinical; 800 mg, Day 1, 800 mg (n = 7), single dose, median (range)) of 2 h.
